According to ChEMBL document CHEMBL2176901, “Pyrrolo[3,4-h]quinolinones a new class of photochemotherapeutic agents” (Bioorg Med Chem, 2011):
Calls of active or inactive are those of the source. The calls are words filed in the database; no cut-off is given here.

Legend:
[1] = test system: HL-60; assay: Phototoxicity in 2.5 J/cm'2 UV-A irradiated human HL60 cells after 72 hrs by MTT assay; assay type: functional, cell-based; conditions: HL-60, light or radiation study
In short: (§1)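 HL-60 and Jurkat (8×10³/well, RPMI-1640) and MCF-7, LoVo, NCTC-2544 (5×10³/well; DMEM or Ham's F12) preincubated 18 h at 37 °C, 5% CO₂. Compound in DMSO diluted in HBSS pH 7.2, 30 min at 37 °C, then UV-A at 2.5 or 3.75 J/cm². Medium replaced, 72 h incubation, MTT read-out. IC50 as mean ± SEM of three experiments.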

[2] = test system: Nucleic Acid; assay: Induction of photo-induced supercoiled Escherichia coli pBR322 DNA at drug:DNA ratio of 1:3 by agarose gel electrophoresis in presence of glutathione; assay type: nucleic-acid assay
In short: (§2)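 Supercoiled pBR322 (100 ng) in 10 mM phosphate buffer pH 7.2 irradiated with UV-A (3.75 J/cm²) at [DNA]/[drug] 1/3, with additives, under nitrogen or in deuterated buffer as stated. Aliquots then incubated at 37 °C with Fpg or Endo III. Run on 1% agarose in TAE, 80 V for 2 h, stained with ethidium bromide; Form I/II fractions from band densitometry.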

[3] = test system: MCF7; assay: Phototoxicity in 2.5 J/cm'2 UV-A irradiated human MCF7 cells assessed as cell viability after 72 hrs by MTT assay in presence of radical scavenger DMTU; assay type: functional, cell-based
In short: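 MCF-7 cells given compound plus scavenger in HBSS, 30 min at 37 °C, then UV-A (2.5 J/cm², 365 nm lamp). Medium replaced; viability by MTT after 72 h. Means ± SEM of at least three independent experiments.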

[4] = test system: MCF7; assay: Phototoxicity in 2.5 J/cm'2 UV-A irradiated human MCF7 cells after 72 hrs by MTT assay; assay type: functional, cell-based; conditions: MCF7, light or radiation study; in short: as §1
[5] = test system: Jurkat; assay: Induction of apoptosis in 3.75 J/cm'2 UV-A irradiated human Jurkat cells assessed as late apoptotic cells at 5 uM after 24 hrs by Annexin-V-FITC and propidium iodide based flow cytometry (reference value: 2.9 %); assay type: functional
[6] = test system: LoVo; assay: Phototoxicity in 3.75 J/cm'2 UV-A irradiated human LoVo cells after 72 hrs by MTT assay; assay type: functional, cell-based; conditions: light or radiation study
In short: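 Seeded at 5 × 10³ cells/well with 10% FBS: MCF-7 and NCTC-2544 in DMEM, LoVo in Ham's F12. Pre-incubated 18 h at 37 °C, 5% CO2. Compound (DMSO stock diluted in HBSS pH 7.2) was applied for 30 min at 37 °C, then UV-A irradiation (mainly 365 nm, 4.0 mW/cm²). Medium was restored for 72 h before MTT. IC50 is the mean ± SEM of three experiences.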

[7] = Drug uptake in endoplasmic reticulum of human NCTC-2544 cells at 10 uM after 2 hrs by fluorescence microphotography; assay type: ADME, cell-based; conditions: nctc-2544, 2 h
In short: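 NCTC-2544 cells attached in Petri dishes, given compound at 10 μM for 2 h, washed with HBSS. Then 30 min with Rhodamine 123 (mitochondria), LysoTracker RED, CellMask Orange (plasma membrane) or ER-Tracker. Blue compound fluorescence overlaid on probe images by video-confocal microscopy.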

[8] = test system: Nucleic Acid; assay: Induction of photo-induced supercoiled Escherichia coli pBR322 DNA damage at drug:DNA ratio of 1:3 by agarose gel electrophoresis in presence of DABCO; assay type: nucleic-acid assay; in short: as §2
[9] = test system: Jurkat; assay: Cell cycle arrest in UV-A irradiated human Jurkat cells assessed as accumulation at G2/M phase at 5 uM after 24 hrs by propidium iodide based flow cytometry (reference value: 10.3 %); assay type: functional
In short: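 Exponentially growing Jurkat cells (5×10^5) irradiated with UV-A (365 nm lamp, 2.5 J/cm²) in presence of compound. After 24 h: fixed in ice-cold 70% ethanol, lysed with RNAse A, stained with PI (10 µg/ml), analysed by flow cytometry. Phases calculated on living cells; subG1 is hypodiploid DNA peak.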

[10] = test system: Nucleic Acid; assay: Induction of photo-induced supercoiled Escherichia coli pBR322 DNA damage at drug:DNA ratio of 1:3 by agarose gel electrophoresis in presence of mannitol; assay type: nucleic-acid assay; in short: as §2
[11] = test system: HL-60; assay: Phototoxicity in 3.75 J/cm'2 UV-A irradiated human HL60 cells after 72 hrs by MTT assay; assay type: functional, cell-based; conditions: HL-60, light or radiation study; in short: as §1
[12] = test system: Nucleic Acid; assay: Binding affinity to salmon testes DNA at 10 uM by fluorescence titration; assay type: nucleic-acid assay; conditions: Salmonidae
In short: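 Fluorimetric titration of compound (10 μM) with increasing stDNA (0 to 100 μM) in 10 mM phosphate buffer pH 7.2; quenching of compound fluorescence monitored.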

[13] = test system: Jurkat; assay: Induction of apoptosis in 3.75 J/cm'2 UV-A irradiated human Jurkat cells assessed as necrotic cells at 5 uM after 24 hrs by Annexin-V-FITC and propidium iodide based flow cytometry (reference value: 4.2 %); assay type: functional
[14] = test system: Jurkat; assay: Induction of apoptosis in 3.75 J/cm'2 UV-A irradiated human Jurkat cells assessed as late apoptotic cells at 10 uM after 24 hrs by Annexin-V-FITC and propidium iodide based flow cytometry (reference value: 2.9 %); assay type: functional
[15] = test system: Jurkat; assay: Induction of apoptosis in 3.75 J/cm'2 UV-A irradiated human Jurkat cells assessed as viable cells at 10 uM after 24 hrs by Annexin-V-FITC and propidium iodide based flow cytometry (reference value: 91%); assay type: functional; conditions: light or radiation study, read-out: Activity
[16] = test system: Jurkat; assay: Induction of apoptosis in UV-A irradiated human Jurkat cells assessed as increase in number of damaged lysosomes after 6 to 24 hrs by acridine orange- based flow cytometry; assay type: functional, cell-based
In short: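 Lysosomal stability in Jurkat cells 6, 12 and 24 h after UV-A (2.5 J/cm²) with compound. Cells resuspended in RPMI-1640 with 1 µM acridine orange; flow cytometry, excitation 488 nm, emission in FL3. Mean ± SEM of three experiments.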

[17] = test system: Nucleic Acid; assay: Induction of photo-induced DNA damage in Escherichia coli pBR322 DNA at drug:DNA ratio of 1:3 by agarose gel electrophoresis in presence of nitrogen flux; assay type: nucleic-acid assay; in short: as §2
[18] = test system: LoVo; assay: Phototoxicity in 2.5 J/cm'2 UV-A irradiated human LoVo cells after 72 hrs by MTT assay; assay type: functional, cell-based; conditions: light or radiation study; in short: as §1
[19] = test system: Nucleic Acid; assay: Induction of photo-induced supercoiled Escherichia coli pBR322 DNA damage assessed as single strand break at drug:DNA ratio of 1:3 by agarose gel electrophoresis in presence of D2O buffer; assay type: nucleic-acid assay; in short: as §2
[20] = test system: Jurkat; assay: Induction of apoptosis in 3.75 J/cm'2 UV-A irradiated human Jurkat cells assessed as early apoptotic cells at 5 uM after 24 hrs by Annexin-V-FITC and propidium iodide based flow cytometry (reference value: 1.9 %); assay type: functional
[21] = test system: Jurkat; assay: Induction of apoptosis in 3.75 J/cm'2 UV-A irradiated human Jurkat cells assessed as viable cells at 5 uM after 24 hrs by Annexin-V-FITC and propidium iodide based flow cytometry (reference value: 91 %); assay type: functional; conditions: light or radiation study, read-out: Activity

CCOC(=O)c1c2c(c(C)n1C)-c1c(cc(S(=O)(=O)c3ccccc3)c(=O)n1C)CC2
IC50 [1]: 1200 nM | Activity [2]: inactive | Activity [3]: inactive | IC50 [4]: 1700 nM | Activity [5]: 11% | IC50 [6]: 400 nM | Drug uptake [7]: Active | Activity [8]: inactive | Activity [9]: 4.2% | Activity [10]: inactive | IC50 [11]: 900 nM | Activity [12]: inactive | Activity [13]: 4.5% | Activity [14]: 21.4% | viability at 10 µM [15]: 45.2% | Activity [16]: Active | Activity [17]: inactive | IC50 [18]: 700 nM | Activity [19]: Active | Activity [20]: 14.4% | viability at 5 µM [21]: 70.1%
